# Article PMC4767723 (Drugs in R&D, 2016)
# Read-outs that look alike come from different tables or passages of the source.
# What was measured:
# [1] = cited from earlier work
# [2] = not given; remark: listed apart in the source
# [3] = type: in vivo, human; conditions: for Change in AUCss on fostamatinib co-administration with OC / Change in Cmax,ss on fostamatinib co-administration with OC: increase in exposure
# [4] = Safety and tolerability, all three studies; type: in vivo, human
# Summary of the method: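 Healthy subjects. Safety set was everyone given at least one dose of investigational product, with all available data used. Assessed throughout: incidence and severity of adverse events, clinical laboratory data, vital signs, 12-lead ECG and physical examination. AEs were tabulated by MedDRA. In the statin study, single statin doses were given alone and then with fostamatinib in a two-period, fixed-sequence design.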
# BCRP = conditions: read-out: half maximal inhibitory concentration (IC50), BCRP; in vitro; ref AstraZeneca, data on file; cited from earlier work
# [5] = test system: progesterone, luteinizing hormone, follicle-stimulating hormone, sex hormone-binding globulin; assay: OC interaction study, pharmacodynamics; type: in vivo, human
# [6] = test system: international normalized ratio (INR); assay: Warfarin interaction study, pharmacodynamics; design: species or system human; conditions: in vivo
# [7] = for Increase in AUC with fostamatinib / Individual Cmax differences (warfarin alone to warfarin plus fostamatinib): human; for Increase in AUC with fostamatinib / Individual Cmax differences (warfarin alone to warfarin plus fostamatinib) / Individual AUC differences / Prolongation of t½λz: in vivo
# [8] = typical value; not determined in the current studies; cited from earlier work
# [9] = fostamatinib co-administration with OC
compound,measurement,setting,value
"CC(C)c1nc(N(C)S(C)(=O)=O)nc(-c2ccc(F)cc2)c1/C=C/[C@@H](O)C[C@@H](O)CC(=O)O [Rosuvastatin, rosuvastatin]",Increase in AUC with fostamatinib,"human, in vivo",96%
same,Increase in Cmax with fostamatinib,"human, in vivo",88%
same,absorption (restricted by BCRP),[1],50%
"CCC(C)(C)C(=O)O[C@H]1C[C@@H](C)C=C2C=C[C@H](C)[C@H](CC[C@@H]3C[C@@H](O)CC(=O)O3)[C@H]21 [Simvastatin, simvastatin]",Change in tmax with fostamatinib,"[2]; human, in vivo",marginal change
same,Decrease in half-life in the presence of fostamatinib,"[2]; human, in vivo",approximately 3 h
same,Net apparent reduction in clearance,[2]; with fostamatinib,40.3%
"C#C[C@]1(O)CC[C@H]2[C@@H]3CCc4cc(O)ccc4[C@H]3CC[C@@]21C [Ethinyl estradiol, ethinyl estradiol]",AUCss ratio Microgynon + fostamatinib/microgynon alone,[3]; geometric LS mean ratio,128.2%
same,"Cmax,ss ratio Microgynon + fostamatinib/microgynon alone",[3]; geometric LS mean ratio,134.3%
same,Change in AUCss on fostamatinib co-administration with OC,[3],28%
same,"Change in Cmax,ss on fostamatinib co-administration with OC",[3],34%
"COc1cc(Nc2ncc(F)c(Nc3ccc4c(n3)N(COP(=O)(O)O)C(=O)C(C)(C)O4)n2)cc(OC)c1OC [Fostamatinib, fostamatinib]",Tolerability,[4],well tolerated
same,IC50,BCRP,50 nM
same,Decrease in exposure to follicle-stimulating hormone,[5]; [9],≈ 20%
same,Decrease in exposure to luteinizing hormone,[5]; [9],≈ 20%
same,Luteinizing hormone AUCss ratio Microgynon + fostamatinib/microgynon alone,[5]; in vivo,83.2%
same,"Luteinizing hormone Cmax,ss ratio Microgynon + fostamatinib/microgynon alone",[5]; in vivo,75.6%
same,Progesterone AUCss ratio Microgynon + fostamatinib/microgynon alone,[5]; in vivo,104.3%
same,"Progesterone Cmax,ss ratio Microgynon + fostamatinib/microgynon alone",[5]; in vivo,99.8%
same,"AUCINR,0–168 ratio Warfarin + fostamatinib/warfarin alone",[6],97.0%
same,INRmax ratio Warfarin + fostamatinib/warfarin alone,[6],89.7%
"CC(=O)C[C@H](c1ccccc1)c1c(O)c2ccccc2oc1=O [R-Warfarin, R-warfarin]",Increase in AUC with fostamatinib,[7],18%
same,Individual Cmax differences (warfarin alone to warfarin plus fostamatinib),[7],−16.1 to 22%
same,Individual AUC differences,[7],5.0-33.0%
same,Prolongation of t½λz,[7],approximately 6 h
"C#C[C@]1(O)CC[C@H]2[C@@H]3CCC4=CC(=O)CC[C@@H]4[C@H]3CC[C@@]21CC [Levonorgestrel, levonorgestrel]",AUCss ratio Microgynon + fostamatinib/microgynon alone,[3]; geometric LS mean ratio,105.1%
same,Change in AUCss on fostamatinib co-administration with OC,[3],5%
same,"Change in Cmax,ss on fostamatinib co-administration with OC",[3],−3%
"CCC(C)(C)C(=O)O[C@H]1C[C@@H](C)C=C2C=C[C@H](C)[C@H](CC[C@@H](O)C[C@@H](O)CC(=O)O)[C@H]21 [Simvastatin acid, simvastatin acid]",Decrease in half-life in the presence of fostamatinib,"[2]; human, in vivo",about 1.5 h
same,Increase in AUC with fostamatinib,"[2]; human, in vivo",74%
same,Increase in Cmax with fostamatinib,"[2]; human, in vivo",83%
"CC(=O)C[C@@H](c1ccccc1)c1c(O)c2ccccc2oc1=O [S-Warfarin, S-warfarin]",Increase in AUC with fostamatinib,[7],13%
same,Individual Cmax differences (warfarin alone to warfarin plus fostamatinib),[7],−25.6 to 27%
same,Individual AUC differences,[7],0.0-36.0%
same,Prolongation of t½λz,[7],approximately 6 h
COc1cc(Nc2ncc(F)c(Nc3ccc4c(n3)NC(=O)C(C)(C)O4)n2)cc(OC)c1OC [R406],Increase in exposure,[2]; fostamatinib combined with simvastatin,≈ 10%
same,Increase in exposure,fostamatinib combined with rosuvastatin,≈ 10%
same,"Cmax,ss, geometric mean","[3]; Fostamatinib + OC, period 2 day 21",812 ng/mL
same,half-life,[8],~ 14 h
same,IC50,BCRP,31 nM
same,"Cmax,ss, geometric mean",[7]; Fostamatinib + warfarin,557 ng/mL
